Test [1] deals with 1,3-beta-glucan synthase (Candida glabrata, UniProt F5BCZ9, F659V). The test is described as follows: Inhibition of Candida glabrata isolate 234 1,3-beta-D-glucan synthase wild type Fks1p/Fks2p F659V mutant. In short, it runs like this:
(§1)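 Cells grown in YPD broth at 35°C with vigorous shaking to early stationary phase. Membrane protein extracted and glucan synthase partially purified by product entrapment. Filtration polymerization assay measured [3H]glucose incorporation into product, started by adding enzyme. Echinocandin serial dilutions spanned 0.01–10,000 ng/ml, with 1% DMSO controls for anidulafungin. IC50 from variable-slope sigmoidal fit.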

In test [2] the target is 1,3-beta-glucan synthase (Candida glabrata, UniProt F5BCZ9, P667T). As to the kind of experiment: Inhibition of Candida glabrata isolate 51916 1,3-beta-D-glucan synthase wild type Fks1p/Fks2p P667T mutant. In short, it runs like this:
as §1

Test [3] has as its target 1,3-beta-glucan synthase (Candida glabrata, UniProt F5BCZ9, W1375L). The test is described as follows: Inhibition of Candida glabrata isolate 5416 1,3-beta-D-glucan synthase wild type Fks1p/Fks2p W1375L mutant. The method in brief:
as §1

Test [4] addresses 1,3-beta-glucan synthase (Candida glabrata, UniProt F5BCZ9, D666E). The test is described as follows: Inhibition of Candida glabrata isolate 42031 1,3-beta-D-glucan synthase wild type Fks1p/Fks2p D666E mutant. The method in brief:
as §1

The target of test [5] is 1,3-beta-glucan synthase (Candida glabrata, UniProt E2GKZ4, S629P). The test is described as follows: Inhibition of Candida glabrata isolate 5847 1,3-beta-D-glucan synthase Fks1p S629P mutant/wild type Fks2p. In short, it runs like this:
as §1

Test [6] concerns the target 1,3-beta-glucan synthase (Candida glabrata, UniProt F5BCZ9, F659S). The test is described as follows: Inhibition of Candida glabrata isolate 41026 1,3-beta-D-glucan synthase wild type Fks1p/Fks2p F659S mutant. The method in brief: as §1
The target of test [7] is 1,3-beta-glucan synthase (Candida glabrata, UniProt F5BCZ9, S663P). The test is described as follows: Inhibition of Candida glabrata isolate 3830 1,3-beta-D-glucan synthase wild type Fks1p/Fks2p S663P mutant. The method in brief:
as §1

The target of test [8] is 1,3-beta-glucan synthase (Candida glabrata, UniProt F5BCZ9, D666G). As to the kind of experiment: Inhibition of Candida glabrata isolate 41400 1,3-beta-D-glucan synthase wild type Fks1p/Fks2p D666G mutant. In short, it runs like this:
as §1

The target in test [9] is 1,3-beta-glucan synthase (Candida glabrata, UniProt E2GKZ4, D632E). The test is described as follows: Inhibition of Candida glabrata isolate 3169 1,3-beta-D-glucan synthase Fks1p D632E mutant/wild type Fks2p. The method in brief: as §1

The text below walks through data of BindingDB's records for doi:10.1128/AAC.00443-09 (University of Medicine and Dentistry of New Jersey, 2009).

Broadly, the IC50 is the concentration that inhibits the measured activity by half. A high value points to a need for much substance.

Sequence of 1,3-beta-glucan synthase (Candida glabrata, UniProt E2GKZ4, S629P) (E2GKZ4 entry or part of it S629P): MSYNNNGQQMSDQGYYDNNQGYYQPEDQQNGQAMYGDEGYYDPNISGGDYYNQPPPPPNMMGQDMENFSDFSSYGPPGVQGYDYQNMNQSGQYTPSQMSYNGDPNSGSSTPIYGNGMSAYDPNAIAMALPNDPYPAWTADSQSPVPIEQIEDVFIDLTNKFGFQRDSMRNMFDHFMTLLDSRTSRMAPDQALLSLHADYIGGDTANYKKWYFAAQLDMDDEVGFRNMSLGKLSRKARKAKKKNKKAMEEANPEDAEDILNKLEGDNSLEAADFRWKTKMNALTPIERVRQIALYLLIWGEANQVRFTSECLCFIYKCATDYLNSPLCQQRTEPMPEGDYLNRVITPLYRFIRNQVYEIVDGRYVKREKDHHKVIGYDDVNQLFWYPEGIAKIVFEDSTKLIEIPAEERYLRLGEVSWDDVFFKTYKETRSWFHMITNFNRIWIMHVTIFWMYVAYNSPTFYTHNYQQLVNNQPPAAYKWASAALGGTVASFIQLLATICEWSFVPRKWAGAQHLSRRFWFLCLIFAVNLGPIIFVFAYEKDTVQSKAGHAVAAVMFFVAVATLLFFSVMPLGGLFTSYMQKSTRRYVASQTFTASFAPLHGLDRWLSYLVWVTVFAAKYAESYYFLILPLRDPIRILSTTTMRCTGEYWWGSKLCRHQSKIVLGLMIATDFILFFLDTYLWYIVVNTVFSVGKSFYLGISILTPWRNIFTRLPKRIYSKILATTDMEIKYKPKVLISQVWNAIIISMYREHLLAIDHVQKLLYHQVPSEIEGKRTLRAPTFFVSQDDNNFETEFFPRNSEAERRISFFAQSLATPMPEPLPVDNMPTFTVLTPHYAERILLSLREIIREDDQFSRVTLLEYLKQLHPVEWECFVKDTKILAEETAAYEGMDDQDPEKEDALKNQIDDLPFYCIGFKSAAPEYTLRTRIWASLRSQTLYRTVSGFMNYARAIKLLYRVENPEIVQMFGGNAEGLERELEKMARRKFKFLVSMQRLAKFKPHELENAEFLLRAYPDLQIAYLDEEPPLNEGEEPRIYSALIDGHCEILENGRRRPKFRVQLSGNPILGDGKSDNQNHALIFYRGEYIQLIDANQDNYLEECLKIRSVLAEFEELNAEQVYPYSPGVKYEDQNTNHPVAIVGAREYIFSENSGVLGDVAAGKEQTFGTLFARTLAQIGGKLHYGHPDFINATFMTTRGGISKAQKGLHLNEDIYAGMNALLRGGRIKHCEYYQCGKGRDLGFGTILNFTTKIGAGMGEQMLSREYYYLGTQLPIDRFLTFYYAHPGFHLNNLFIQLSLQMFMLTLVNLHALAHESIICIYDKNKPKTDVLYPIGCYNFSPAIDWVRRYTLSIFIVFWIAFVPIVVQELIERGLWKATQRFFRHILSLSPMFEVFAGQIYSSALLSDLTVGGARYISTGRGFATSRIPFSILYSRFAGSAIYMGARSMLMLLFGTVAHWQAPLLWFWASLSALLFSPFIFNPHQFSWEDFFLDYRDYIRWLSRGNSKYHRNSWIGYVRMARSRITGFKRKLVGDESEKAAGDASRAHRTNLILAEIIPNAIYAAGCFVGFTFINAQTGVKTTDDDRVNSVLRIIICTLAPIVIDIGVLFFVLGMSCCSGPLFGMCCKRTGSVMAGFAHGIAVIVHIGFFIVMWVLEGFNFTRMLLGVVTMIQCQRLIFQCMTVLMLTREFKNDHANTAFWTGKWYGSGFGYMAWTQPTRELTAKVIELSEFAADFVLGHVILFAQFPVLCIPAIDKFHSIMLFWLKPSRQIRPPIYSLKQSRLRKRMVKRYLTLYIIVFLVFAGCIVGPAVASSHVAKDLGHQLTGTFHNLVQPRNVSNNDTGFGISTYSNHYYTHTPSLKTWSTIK
Sequence of 1,3-beta-glucan synthase (Candida glabrata, UniProt F5BCZ9, P667T) (F5BCZ9 entry or part of it P667T): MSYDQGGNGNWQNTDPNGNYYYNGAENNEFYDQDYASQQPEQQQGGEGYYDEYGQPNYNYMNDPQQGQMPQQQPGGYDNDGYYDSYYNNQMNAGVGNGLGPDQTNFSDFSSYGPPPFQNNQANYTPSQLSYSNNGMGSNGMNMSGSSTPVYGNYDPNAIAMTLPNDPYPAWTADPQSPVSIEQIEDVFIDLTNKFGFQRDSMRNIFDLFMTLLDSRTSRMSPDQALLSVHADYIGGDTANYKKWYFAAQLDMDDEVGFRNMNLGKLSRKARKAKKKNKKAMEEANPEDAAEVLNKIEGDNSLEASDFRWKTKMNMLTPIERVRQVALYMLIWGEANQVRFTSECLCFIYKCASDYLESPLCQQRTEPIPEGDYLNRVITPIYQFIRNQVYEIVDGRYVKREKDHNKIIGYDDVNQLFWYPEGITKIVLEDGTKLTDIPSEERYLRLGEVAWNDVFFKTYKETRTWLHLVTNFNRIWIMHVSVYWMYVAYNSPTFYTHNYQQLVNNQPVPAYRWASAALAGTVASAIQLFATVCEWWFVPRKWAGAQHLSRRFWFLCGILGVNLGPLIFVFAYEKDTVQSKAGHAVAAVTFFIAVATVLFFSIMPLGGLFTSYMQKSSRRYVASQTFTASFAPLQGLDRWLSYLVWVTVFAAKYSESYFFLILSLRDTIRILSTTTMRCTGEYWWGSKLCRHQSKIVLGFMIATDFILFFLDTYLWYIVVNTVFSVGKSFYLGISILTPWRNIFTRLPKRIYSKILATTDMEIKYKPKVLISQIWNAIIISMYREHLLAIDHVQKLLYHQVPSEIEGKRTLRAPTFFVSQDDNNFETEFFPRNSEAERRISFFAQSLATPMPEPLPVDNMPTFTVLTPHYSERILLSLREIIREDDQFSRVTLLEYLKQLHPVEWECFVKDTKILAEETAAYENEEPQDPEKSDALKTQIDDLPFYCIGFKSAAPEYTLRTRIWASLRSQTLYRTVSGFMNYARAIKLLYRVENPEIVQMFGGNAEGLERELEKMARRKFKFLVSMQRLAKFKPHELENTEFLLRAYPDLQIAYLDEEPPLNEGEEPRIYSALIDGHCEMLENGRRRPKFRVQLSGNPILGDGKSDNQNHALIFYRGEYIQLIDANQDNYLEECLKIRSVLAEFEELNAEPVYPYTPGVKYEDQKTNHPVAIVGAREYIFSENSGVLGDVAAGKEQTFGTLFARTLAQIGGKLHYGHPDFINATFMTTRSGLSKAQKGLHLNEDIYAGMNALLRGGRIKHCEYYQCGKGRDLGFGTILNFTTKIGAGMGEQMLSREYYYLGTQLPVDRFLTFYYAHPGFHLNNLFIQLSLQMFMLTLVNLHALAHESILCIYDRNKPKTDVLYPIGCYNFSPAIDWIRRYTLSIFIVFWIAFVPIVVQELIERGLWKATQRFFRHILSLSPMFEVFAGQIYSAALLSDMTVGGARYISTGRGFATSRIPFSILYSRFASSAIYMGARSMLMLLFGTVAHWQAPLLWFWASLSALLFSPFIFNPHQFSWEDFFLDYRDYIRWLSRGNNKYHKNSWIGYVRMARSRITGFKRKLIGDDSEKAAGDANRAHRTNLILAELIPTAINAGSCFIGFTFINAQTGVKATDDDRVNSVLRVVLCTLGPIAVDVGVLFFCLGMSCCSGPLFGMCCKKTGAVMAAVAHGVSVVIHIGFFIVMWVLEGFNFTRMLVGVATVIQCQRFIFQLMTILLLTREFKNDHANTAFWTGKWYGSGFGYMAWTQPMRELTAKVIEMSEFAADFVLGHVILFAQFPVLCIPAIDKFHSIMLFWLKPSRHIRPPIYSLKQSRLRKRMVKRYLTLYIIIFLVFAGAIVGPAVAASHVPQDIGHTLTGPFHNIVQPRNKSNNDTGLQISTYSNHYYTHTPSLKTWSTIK

Turning to `CCC(C)CC(C)CCCCCCCCC(=O)N[C@H]1C[C@@H](O)[C@@H](NCCN)NC(=O)[C@@H]2[C@@H](O)CCN2C(=O)[C@H]([C@H](O)CCN)NC(=O)[C@H]([C@H](O)[C@@H](O)c2ccc(O)cc2)NC(=O)[C@@H]2C[C@@H](O)CN2C(=O)[C@H]([C@@H](C)O)NC1=O` (some centres undefined) [CHEBI:474180], the IC50 against 1,3-beta-glucan synthase [1] came out at 115 nM; against 1,3-beta-glucan synthase [2] it was 166 nM; at 1,3-beta-glucan synthase [3], 608 nM; on 1,3-beta-glucan synthase [4], 258 nM; against 1,3-beta-glucan synthase [5] it was 4990 nM; on 1,3-beta-glucan synthase [6] it was 1060 nM. Also, the IC50 stood at 5120 nM at 1,3-beta-glucan synthase [7], 507 nM against 1,3-beta-glucan synthase [8] and 845 nM on 1,3-beta-glucan synthase [9].
